Laboratory results as given in ChEMBL document CHEMBL2321719, “Discovery of novel α₁-adrenoceptor ligands based on the antipsychotic sertindole suitable for labeling as PET ligands” (Bioorg Med Chem, 2013).

How the values were obtained:
[1] = Selectivity ratio of Ki for human dopamine D2 receptor to Ki for bovine alpha1A adrenoceptor
In short: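 D2: human receptor in CHO membranes, 0.1 nM [3H]spiperone, 50 mM Tris pH 7.4, nonspecific binding with haloperidol, 30 min at 37 °C. Both used GF/B filtration, ≥2 ten-point curves and Cheng–Prusoff.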

D(2) dopamine receptor = D(2) dopamine receptor (Homo sapiens, UniProt P14416); experiment: Displacement of [3H]spiperone from human dopamine D2 receptor expressed in CHO cells after 30 mins by scintillation counting analysis; format: cell-based
D(2) dopamine receptor, sequence (P14416 whole entry): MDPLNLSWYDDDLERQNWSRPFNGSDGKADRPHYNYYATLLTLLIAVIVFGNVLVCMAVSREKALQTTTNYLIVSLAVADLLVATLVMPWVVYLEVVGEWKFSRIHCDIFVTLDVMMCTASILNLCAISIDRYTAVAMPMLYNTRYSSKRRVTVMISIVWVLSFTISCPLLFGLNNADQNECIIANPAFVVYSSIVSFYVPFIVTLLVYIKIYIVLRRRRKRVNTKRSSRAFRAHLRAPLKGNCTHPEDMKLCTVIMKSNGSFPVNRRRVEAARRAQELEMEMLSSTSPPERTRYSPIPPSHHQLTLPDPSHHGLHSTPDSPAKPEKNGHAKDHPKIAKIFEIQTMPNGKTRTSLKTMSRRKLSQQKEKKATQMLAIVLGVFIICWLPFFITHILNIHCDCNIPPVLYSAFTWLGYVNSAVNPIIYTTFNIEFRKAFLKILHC

[2] = target: T1, Alpha-1A adrenergic receptor (Bos taurus, UniProt P18130); experiment: Displacement of [3H]prazosine from bovine alpha1A adrenoceptor expressed in BHK cells after 20 mins by scintillation counting analysis; format: cell-based
T1 sequence (P18130 whole entry): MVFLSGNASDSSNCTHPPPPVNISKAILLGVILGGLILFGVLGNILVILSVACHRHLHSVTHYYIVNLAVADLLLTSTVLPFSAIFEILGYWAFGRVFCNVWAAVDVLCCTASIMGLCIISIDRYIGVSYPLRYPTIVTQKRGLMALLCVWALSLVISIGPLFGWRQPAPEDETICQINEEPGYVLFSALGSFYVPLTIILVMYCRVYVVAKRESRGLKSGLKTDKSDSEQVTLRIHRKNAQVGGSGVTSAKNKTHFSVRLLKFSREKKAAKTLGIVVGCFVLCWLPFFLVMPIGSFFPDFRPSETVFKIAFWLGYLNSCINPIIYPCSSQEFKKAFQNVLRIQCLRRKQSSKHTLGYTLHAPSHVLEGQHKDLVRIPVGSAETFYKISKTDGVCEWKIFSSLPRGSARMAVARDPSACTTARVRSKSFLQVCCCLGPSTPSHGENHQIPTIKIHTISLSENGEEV

[3] = Unbound fraction in rat brain at 1000 ng/g after 5 hrs by equilibrium dialysis method; format: ADME, tissue-based
In short: (§1)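 Free fraction was measured by 96-well equilibrium dialysis through 3 kDa membranes. Plasma was diluted 1:1 with PBS; rat brain was sonicated on ice to 1:2 brain:PBS. Matrices were spiked at 1000 ng/g (n = 6) and dialysed against PBS for 5 h at 37 °C. Samples were read by LC–MS/MS, and fu was calculated per Kalvass–Maurer with correction for brain dilution.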

[4] = Ratio of drug level in brain to plasma in rat at 1 hr; format: ADME, cell-free; conditions: brain and plasma, read-out: BPR
[5] = Apparent permeability across apical to basolateral side in human Caco2 cells at 1 to 20 uM by LC-MS/MS analysis; format: ADME, cell-based; conditions: Caco-2
In short: (§2)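 Caco-2 monolayers were grown on permeable filters for 21–28 days. A 2 mM DMSO stock was diluted in Hanks-Hepes buffer, pH 7.4, and added to the apical (A–B) or basolateral (B–A) side. The receiver side was sampled over 240 min and topped up with fresh buffer, then analysed by LC–MS/MS. […] Efflux ratio = Papp(B–A)/Papp(A–B).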

[6] = Unbound fraction in rat plasma at 1000 ng/g after 5 hrs by equilibrium dialysis method; format: ADME, cell-free; in short: as §1
[7] = Ratio of drug level in brain to plasma at steady state in rat at 1000 ng/g after 5 hrs; format: ADME, cell-free; conditions: brain and plasma, read-out: BPR
In short: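 Steady-state rat brain/plasma ratio was estimated from equilibrium-dialysis free fractions (spike 1000 ng/g, 5 h, 37 °C, LC–MS/MS) as fu,plasma/fu,brain. This assumes passive distribution, with equal unbound concentrations in brain and plasma.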

[8] = target: T2, Alpha-1B adrenergic receptor (Mesocricetus auratus, UniProt P18841); experiment: Displacement of [3H]prazosine from hamster alpha1B adrenoceptor expressed in Rat1 cells after 20 mins by scintillation counting analysis; format: cell-based
T2 sequence (P18841 whole entry): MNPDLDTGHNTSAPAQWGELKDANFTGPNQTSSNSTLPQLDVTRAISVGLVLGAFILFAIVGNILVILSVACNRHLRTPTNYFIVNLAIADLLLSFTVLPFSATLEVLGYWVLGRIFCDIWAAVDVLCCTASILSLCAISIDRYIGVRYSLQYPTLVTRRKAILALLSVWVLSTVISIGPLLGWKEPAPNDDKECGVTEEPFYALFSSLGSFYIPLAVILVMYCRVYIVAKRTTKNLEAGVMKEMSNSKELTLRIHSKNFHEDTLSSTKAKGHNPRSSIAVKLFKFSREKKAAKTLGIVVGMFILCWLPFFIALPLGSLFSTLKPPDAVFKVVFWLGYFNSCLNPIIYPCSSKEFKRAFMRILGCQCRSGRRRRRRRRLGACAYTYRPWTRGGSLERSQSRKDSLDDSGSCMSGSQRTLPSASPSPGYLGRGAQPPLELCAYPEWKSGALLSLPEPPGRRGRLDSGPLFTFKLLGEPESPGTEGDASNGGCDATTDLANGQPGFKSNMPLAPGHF

[9] = Unbound fraction in rhesus monkey plasma at 1000 ng/g after 5 hrs by equilibrium dialysis method; format: ADME, cell-free, Macaca mulatta; in short: as §1
[10] = Unbound fraction in human plasma at 1000 ng/g after 5 hrs by equilibrium dialysis method; format: ADME, cell-free; in short: as §1
[11] = target: 5-hydroxytryptamine receptor 2A (Homo sapiens, UniProt P28223); experiment: Binding affinity to 5-HT2A receptor (unknown origin) by radioligand displacement assay
5-hydroxytryptamine receptor 2A, sequence (P28223 whole entry): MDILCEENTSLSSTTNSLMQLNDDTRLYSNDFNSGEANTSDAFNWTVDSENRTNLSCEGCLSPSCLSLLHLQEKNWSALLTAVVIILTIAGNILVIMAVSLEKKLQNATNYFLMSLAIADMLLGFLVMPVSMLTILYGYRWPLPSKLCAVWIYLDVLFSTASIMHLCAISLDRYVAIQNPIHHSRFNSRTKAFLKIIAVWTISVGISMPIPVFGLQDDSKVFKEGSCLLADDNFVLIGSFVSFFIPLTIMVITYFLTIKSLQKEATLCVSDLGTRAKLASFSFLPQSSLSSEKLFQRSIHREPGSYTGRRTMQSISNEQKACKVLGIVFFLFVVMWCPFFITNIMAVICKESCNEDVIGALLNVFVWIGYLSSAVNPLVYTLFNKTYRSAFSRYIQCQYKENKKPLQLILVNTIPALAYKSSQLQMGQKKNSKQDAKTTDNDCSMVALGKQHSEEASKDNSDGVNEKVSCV
In short: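 This external human 5-HT2A binding assay (Cerep) tested compounds at two concentrations, one of them 100 nM. Ki was derived from a single run, so the error is unknown.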

[12] = Apparent permeability across apical to basolateral side in human Caco2 cells at 20 uM by LC-MS/MS analysis; format: ADME, cell-based; conditions: Caco-2; in short: as §2
[13] = Unbound fraction in cynomolgus monkey plasma at 1000 ng/g after 5 hrs by equilibrium dialysis method; format: ADME, cell-free, Macaca fascicularis; in short: as §1
[14] = Efflux ratio of apparent permeability from basolateral to apical side over apical to basolateral side in human Caco2 cells at 20 uM; format: ADME, cell-based; conditions: Caco-2
In short: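 Caco-2 monolayers grown 21–28 days on permeable filters; 2 mM DMSO stock diluted in Hanks-Hepes buffer, pH 7.4, and added to the apical (A–B) or basolateral (B–A) chamber. The opposite chamber was sampled over 240 min, with buffer replaced, and analysed by LC–MS/MS. Papp = dQ/dt × 1/(A × C0), with area 1.1 cm²; ratio = Papp(B–A)/Papp(A–B); N = 2.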

[15] = target: T3, Alpha-1D adrenergic receptor (Rattus norvegicus, UniProt P23944); experiment: Displacement of [3H]prazosine from rat alpha1D adrenoceptor expressed in CHO cells after 20 mins by scintillation counting analysis; format: cell-based
T3 sequence (P23944 whole entry): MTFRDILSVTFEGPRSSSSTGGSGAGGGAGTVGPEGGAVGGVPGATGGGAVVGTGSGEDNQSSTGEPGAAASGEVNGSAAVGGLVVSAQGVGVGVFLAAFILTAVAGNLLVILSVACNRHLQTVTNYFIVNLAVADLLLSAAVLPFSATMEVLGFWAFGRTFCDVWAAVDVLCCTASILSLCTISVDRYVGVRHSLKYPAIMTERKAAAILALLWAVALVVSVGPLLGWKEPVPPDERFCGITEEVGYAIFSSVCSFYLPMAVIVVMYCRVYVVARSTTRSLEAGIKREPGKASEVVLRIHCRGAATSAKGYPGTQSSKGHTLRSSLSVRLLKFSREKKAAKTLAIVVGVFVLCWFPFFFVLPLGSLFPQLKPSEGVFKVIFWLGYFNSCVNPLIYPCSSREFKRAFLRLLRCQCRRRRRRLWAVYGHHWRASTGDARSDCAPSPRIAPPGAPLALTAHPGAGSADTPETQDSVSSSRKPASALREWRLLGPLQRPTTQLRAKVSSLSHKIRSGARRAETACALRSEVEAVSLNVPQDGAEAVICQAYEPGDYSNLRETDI

[16] = target: 5-hydroxytryptamine receptor 1B (Homo sapiens, UniProt P28222); experiment: Displacement of [3H]CT from human 5-HT1B receptor expressed in human HeLa cells after 60 mins by scintillation counting analysis; format: cell-based
5-hydroxytryptamine receptor 1B, sequence (P28222 whole entry): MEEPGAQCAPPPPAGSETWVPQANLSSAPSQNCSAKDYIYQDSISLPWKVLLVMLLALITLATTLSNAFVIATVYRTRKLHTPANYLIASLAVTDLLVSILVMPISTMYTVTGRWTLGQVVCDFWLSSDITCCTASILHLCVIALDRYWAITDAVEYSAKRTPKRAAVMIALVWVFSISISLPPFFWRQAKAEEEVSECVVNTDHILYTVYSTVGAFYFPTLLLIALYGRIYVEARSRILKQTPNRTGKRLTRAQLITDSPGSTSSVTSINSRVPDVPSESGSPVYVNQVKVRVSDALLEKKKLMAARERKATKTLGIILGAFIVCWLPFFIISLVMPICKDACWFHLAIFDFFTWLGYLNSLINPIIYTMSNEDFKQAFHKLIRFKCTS
In short: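 Membranes from HeLa cells expressing human 5-HT1B were prepared in ice-cold 50 mM Tris, pH 7.4. The assay ran in 50 mM Tris, pH 7.7, with 0.8 mg/mL WGA SPA beads and 1.5 nM [3H]CT, for 60 min at room temperature, read by scintillation counting. Nonspecific binding was taken with 5-HT creatinine sulphate. Ki came from ≥2 ten-point curves spanning 4 decades, via Cheng–Prusoff.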

[17] = target: 5-hydroxytryptamine receptor 6 (Homo sapiens, UniProt P50406); experiment: Displacement of [3H]LSD from human 5-HT6 receptor expressed in human HeLa cells after 60 mins by scintillation counting analysis; format: cell-based
5-hydroxytryptamine receptor 6, sequence (P50406 whole entry): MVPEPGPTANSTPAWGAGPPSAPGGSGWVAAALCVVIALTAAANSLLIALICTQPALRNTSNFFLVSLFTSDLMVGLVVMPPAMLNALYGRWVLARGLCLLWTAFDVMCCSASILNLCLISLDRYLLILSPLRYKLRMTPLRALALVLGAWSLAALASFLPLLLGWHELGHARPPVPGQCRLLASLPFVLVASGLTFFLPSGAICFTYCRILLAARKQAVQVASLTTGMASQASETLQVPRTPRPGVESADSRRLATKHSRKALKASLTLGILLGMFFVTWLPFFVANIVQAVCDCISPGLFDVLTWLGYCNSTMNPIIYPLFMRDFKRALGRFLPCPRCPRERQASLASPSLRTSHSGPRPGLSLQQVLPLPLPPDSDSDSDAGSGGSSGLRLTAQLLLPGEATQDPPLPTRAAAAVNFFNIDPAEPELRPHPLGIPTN
In short: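 HeLa cells expressing human 5-HT6 were homogenised in 50 mM Tris, pH 7.4. Binding used 50 mM Tris, pH 7.7, and 1 nM [3H]LSD, with nonspecific binding taken with an indolylpiperidine 5-HT6 ligand. Incubation was 60 min at 22 °C, followed by GF/B filtration and scintillation counting. Ki came from ≥2 ten-point curves, via Cheng–Prusoff.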

[18] = Efflux ratio of apparent permeability from basolateral to apical side over apical to basolateral side in human Caco2 cells at 1 to 20 uM; format: ADME, cell-based; conditions: Caco-2; in short: as §2

Row | Structure (SMILES) | Ratio Ki [1] | Ki (D(2) dopamine receptor) | Ki [2] | fraction unbound at 5 h, 1000 ng/g [3] | fraction unbound at 5 h, 1000 ng/g [6] | Kp at 5 h, 1000 ng/g [7] | further results
1 | Cn1cc(-c2ccc3c(c2)c(C2CCN(CCN4CCNC4=O)CC2)cn3-c2ccc(F)cc2)nn1 | – | – | – | 0.0081 | 0.072 | 8.9 | Kp at 1 h [4]: > 0.05; Papp A→B at up to 20 µM [5]: 5 ×10⁻⁶ cm/s
2 | CN1CCC(c2cn(-c3ccncc3)c3ccc(-c4cncnc4)cc23)CC1 | 44 | 830 nM | 19 nM | – | – | – | –
3 | CN1CCC(c2cn(-c3ccncc3)c3ccc(-c4cccnc4)cc23)CC1 | 50 | 1100 nM | 22 nM | – | – | – | –
4 | Cn1nnc(-c2ccc3c(c2)c(C2CCN(CCN4CCNC4=O)CC2)cn3-c2ccc(F)cc2)n1 | – | – | – | 0.0035 | 0.022 | 6.3 | Kp at 1 h [4]: 0.26; Papp A→B at up to 20 µM [5]: 12 ×10⁻⁶ cm/s
5 | CN1CCC(c2cn(-c3ccncc3)c3ccc(-c4ccncc4)cc23)CC1 | 11 | 260 nM | 24 nM | – | – | – | –
6 | CN1CCC(c2cn(-c3ccncc3)c3ccc(-c4ccnn4C)cc23)CC1 | 46 | 880 nM | 19 nM | – | – | – | –
7 | CCN1CCC[C@H]1CNC(=O)c1c(O)c(Cl)cc(Cl)c1OC [RACLOPRIDE] | – | – | – | 0.08 | 0.27 | 3.4 | efflux ratio at up to 20 µM [18]: 0.5; Kp at 1 h [4]: 6.4; Papp A→B at up to 20 µM [5]: 66 ×10⁻⁶ cm/s
8 | COc1ccccc1N1CCN(CCN(C(=O)C2CCCCC2)c2ccccn2)CC1 [WAY-100,635] | – | – | – | 0.084 | 0.1 | 1.2 | efflux ratio at up to 20 µM [18]: 0.9; Kp at 1 h [4]: 1.7; Papp A→B at up to 20 µM [5]: 38 ×10⁻⁶ cm/s

Further lines, with some results ahead:

Row | Ratio Ki [1] | Ki (D(2) dopamine receptor) | Ki [2] | fraction unbound at 5 h, 1000 ng/g [3] | fraction unbound at 5 h, 1000 ng/g [6] | Kp at 5 h, 1000 ng/g [7] | Structure (SMILES) | further results
9 | 296 | 160 nM | 0.54 nM | – | – | – | CN1CCC(c2cn(-c3ccc(F)cc3)c3ccc(-c4ccn(C)n4)cc23)CC1 | –
10 | 3 | 27 nM | 10 nM | – | – | – | CN1CCC(c2cn(-c3ccc(F)cc3)c3ccc(-c4ccncc4)cc23)CC1 | –
11 | 47 | 15 nM | 0.32 nM | – | – | – | CN1CCC(c2cn(-c3ccc(F)cc3)c3ccc(-c4ccnn4C)cc23)CC1 | –
12 | 168 | 6400 nM | 38 nM | – | – | – | CN1CCC(c2cn(-c3ccncc3)c3ccc(-c4cnn(C)c4)cc23)CC1 | –
13 | 1380 | 220 nM | 0.16 nM | 0.002 | 0.074 | 37 | CN1CCC(c2cn(-c3ccc(F)cc3)c3ccc(-c4ncn(C)n4)cc23)CC1 | Ki [8]: 6.4 nM; fraction unbound at 5 h, 1000 ng/g [9]: 0.18; fraction unbound at 5 h, 1000 ng/g [10]: 0.17; Ki [11]: 89 nM; Papp A→B at 20 µM [12]: 18 ×10⁻⁶ cm/s; fraction unbound at 5 h, 1000 ng/g [13]: 0.16; efflux ratio at 20 µM [14]: 0.7; Ki [15]: 15 nM
14 | – | – | – | 0.0025 | 0.088 | 35 | CN1CCC(c2cn(-c3ccc(F)cc3)c3ccc(-c4cncnc4)cc23)CC1 | fraction unbound at 5 h, 1000 ng/g [9]: 0.13; fraction unbound at 5 h, 1000 ng/g [10]: 0.096; Ki [16]: 13 nM; Papp A→B at 20 µM [12]: 13 ×10⁻⁶ cm/s; fraction unbound at 5 h, 1000 ng/g [13]: 0.1; Ki [17]: 16 nM
15 | 246 | 69 nM | 0.28 nM | – | – | – | CN1CCC(c2cn(-c3ccc(F)cc3)c3ccc(-c4nnn(C)n4)cc23)CC1 | –
16 | 56 | 150 nM | 2.7 nM | – | – | – | CN1CCC(c2cn(-c3ccc(F)cc3)c3ccc(-c4cnn(C)c4)cc23)CC1 | –
17 | 33 | 76 nM | 2.3 nM | – | – | – | CN1CCC(c2cn(-c3ccc(F)cc3)c3ccc(-c4cccnc4)cc23)CC1 | –
